Assays:
[1] = Muscle/blood distribution ratio was determined immature female rats at 1 hr with unlabeled estradiol; format: functional
In short: (§1)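 Immature (25-day, ca. 50 g) Sprague-Dawley female rats received an iv injection (jugular or tail vein) of HPLC-purified tracer in ethanol plus 0.9% NaCl/rat serum 1:1. Doses were 2 μCi [125I]iodo tracer (≤15 pmol), or 2 μCi [77Br]bromo tracer (≤1.25 pmol) with 2 μCi 16α-[125I]iodoestradiol. Animals were killed at 1 h; blood and tissues were weighed and γ-counted. Blocking: coinjected unlabeled estradiol, 9 μg (iodo) or 18 μg (bromo). Mean ± SD.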

Rattus norvegicus [2] = species: Rattus norvegicus; assay: Percent injected dose per gram spleen at 1 hr; format: functional
In short: (§2)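 Immature (25 day) female Sprague-Dawley rats (ca. 50 g) were dosed iv (jugular or tail vein) in ethanol plus 0.9% NaCl/rat serum (1:1). Doses were 2 μCi of [125I]iodonorhexestrol (≤15 pmol/dose), or 2 μCi each of [77Br]bromonorhexestrol (≤1.25 pmol/dose) and 16α-[125I]iodoestradiol (2 pmol/dose). Rats were killed at 1, 3 or 6 h; blood and tissues were weighed and γ-counted. Thyroid weight assumed 0.005 g/100 g body weight. Mean ± SD.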

[3] = Lung/blood distribution ratio was determined in immature female rats at 3h; format: functional
In short: (§3)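 Dual-label study in immature 25-day female Sprague-Dawley rats (ca. 50 g). Each received 2 μCi [77Br]bromo tracer (≤1.25 pmol/dose) and 2 μCi 16α-[125I]iodoestradiol (2 pmol/dose) by tail or jugular vein, in ethanol diluted with saline/rat serum 1:1. Rats were killed at 3 or 6 h; blood and 11 tissues were weighed and counted. Five rats per time point; mean ± SD.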

Rattus norvegicus [4] = species: Rattus norvegicus; assay: Percent injected dose per gram thyroid at 1 hr with unlabeled estradiol; format: functional, Thyroid gland
In short: (§4)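 Same iv biodistribution in immature female rats, killed at 1 h, with unlabeled estradiol coinjected to block receptor uptake: 9 μg with [125I]iodonorhexestrol (3 rats), 18 μg with the [77Br]bromonorhexestrol/16α-[125I]iodoestradiol pair (5 rats). Tissue and blood radioactivity were counted as % injected dose/g and tissue-to-blood ratio.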

[5] = Thyroid/blood distribution ratio was determined in immature female rats at 1 hr; format: functional; in short: as §2
Rattus norvegicus [6] = species: Rattus norvegicus; assay: Percent injected dose per gram kidney at 1 hr with unlabeled estradiol; format: functional; in short: as §1
[7] = Uterus/blood distribution ratio was measured in immature female rats at 6 hr; format: functional; in short: as §2
Rattus norvegicus [8] = species: Rattus norvegicus; assay: Percent injected dose per gram blood at 6 hr; format: functional; in short: as §3
Rattus norvegicus [9] = species: Rattus norvegicus; assay: Percent injected dose per gram thyroid at 1 hr; format: functional, Thyroid gland; in short: as §2
[10] = Ovary/blood distribution ratio was determined in immature female rats at 1 hr with unlabeled estradiol; format: functional; in short: as §1
[11] = Kidney/blood distribution ratio was determined in immature female rats at 6 hr; format: functional; in short: as §3
Rattus norvegicus [12] = species: Rattus norvegicus; assay: Percent injected dose per gram spleen at 1 hr with unlabeled estradiol; format: functional; in short: as §4
Rattus norvegicus [13] = species: Rattus norvegicus; assay: Percent injected dose per gram liver at 6 hr; format: functional; in short: as §2
[14] = Lung/blood distribution ratio was determined in immature female rats at 6 hr; format: functional; in short: as §3
Rattus norvegicus [15] = species: Rattus norvegicus; assay: Percent injected dose per gram blood at 3h; format: functional; in short: as §3
[16] = Uterus/blood distribution ratio was measured in immature female rats at 3h; format: functional; in short: as §2
Rattus norvegicus [17] = species: Rattus norvegicus; assay: Percent injected dose per gram lung at 1 hr; format: functional; in short: as §2
[18] = Spleen/blood distribution ratio was determined immature female rats at 1 hr; format: functional; in short: as §2
[19] = Ovary/blood distribution ratio was determined in immature female rats at 6 hr; format: functional; in short: as §3
[20] = Uterus/blood distribution of compound was measured in immature female rats at 1 hr with unlabeled estradiol; format: functional; in short: as §4
[21] = Uterus/blood distribution ratio was measured in immature female rats at 1 hr; format: functional; in short: as §2
Rattus norvegicus [22] = species: Rattus norvegicus; assay: Percent injected dose per gram Muscle at 6 hr; format: functional; in short: as §3
[23] = Spleen/blood distribution ratio was determined immature female rats at 3h; format: functional; in short: as §2
Rattus norvegicus [24] = species: Rattus norvegicus; assay: Percent injected dose per gram Muscle at 1 hr; format: functional; in short: as §1
[25] = Kidney/blood distribution ratio was determined in immature female rats at 1 hr with unlabeled estradiol; format: functional; in short: as §1
Rattus norvegicus [26] = species: Rattus norvegicus; assay: Percent injected dose per gram kidney at 3h; format: functional; in short: as §3
[27] = Liver/blood distribution ratio was determined in immature female rats at 1 hr with unlabeled estradiol; format: functional; in short: as §1
Rattus norvegicus [28] = species: Rattus norvegicus; assay: Percent injected dose per gram liver at 1 hr; format: functional; in short: as §2
[29] = Esophagus/blood distribution ratio was determined in immature female rats at 3h; format: functional; in short: as §3
Rattus norvegicus [30] = species: Rattus norvegicus; assay: Percent injected dose per gram thyroid at 6 hr; format: functional, Thyroid gland; in short: as §2
[31] = Spleen/blood distribution ratio was determined in immature female rats at 1 hr with unlabeled estradiol; format: functional
Rattus norvegicus [32] = species: Rattus norvegicus; assay: Percent injected dose per gram Muscle at 1 hr with unlabeled estradiol; format: functional; in short: as §1
Rattus norvegicus [33] = species: Rattus norvegicus; assay: Percent injected dose per gram liver at 3h; format: functional; in short: as §2
[34] = Tissue/blood distribution ratio was measured in immature female rats at 1 hr; format: functional; in short: as §2
Rattus norvegicus [35] = species: Rattus norvegicus; assay: Percent injected dose per gram kidney at 1 hr; format: functional; in short: as §1
Rattus norvegicus [36] = species: Rattus norvegicus; assay: Percent injected dose per gram lung at 1 hr with unlabeled estradiol; format: functional; in short: as §4
[37] = Spleen/blood distribution ratio was determined immature female rats at 6 hr; format: functional; in short: as §2
Rattus norvegicus [38] = species: Rattus norvegicus; assay: Percent injected dose per gram esophagus at 1 hr; format: functional; in short: as §1
Rattus norvegicus [39] = species: Rattus norvegicus; assay: Percent injected dose per gram Uterus at 3h; format: functional; in short: as §3
[40] = Ovary/blood distribution ratio was determined in immature female rats at 3h; format: functional; in short: as §3

C[C@]12CC[C@@H]3c4ccc(O)cc4CC[C@H]3[C@@H]1C[C@@H](I)[C@@H]2O
Ratio [1]: 0.5 | Injected dose (Rattus norvegicus [2]): 0.43% | Ratio [3]: 0.67 | Injected dose (Rattus norvegicus [4]): 11.9% | Ratio [5]: 30.8 | Injected dose (Rattus norvegicus [6]): 2.77% | Ratio [7]: 9.14 | Injected dose (Rattus norvegicus [8]): 0.22% | Injected dose (Rattus norvegicus [9]): 7.46% | Ratio [10]: 1.36 | Ratio [11]: 3.49 | Injected dose (Rattus norvegicus [12]): 0.79% | Injected dose (Rattus norvegicus [13]): 0.9% | Ratio [14]: 0.93 | Injected dose (Rattus norvegicus [15]): 0.46% | Ratio [16]: 7.36 | Injected dose (Rattus norvegicus [17]): 0.75% | Ratio [18]: 0.46 | Ratio [19]: 2.49 | Ratio [20]: 1.37 | Ratio [21]: 9.54 | Injected dose (Rattus norvegicus [22]): 0.05% | Ratio [23]: 0.27 | Injected dose (Rattus norvegicus [24]): 0.53% | Ratio [25]: 1.4 | Injected dose (Rattus norvegicus [26]): 0.94% | Ratio [27]: 3.95 | Injected dose (Rattus norvegicus [28]): 2.37% | Ratio [29]: 0.47 | Injected dose (Rattus norvegicus [30]): 276.6% | Ratio [31]: 0.67 | Injected dose (Rattus norvegicus [32]): 0.92% | Injected dose (Rattus norvegicus [33]): 1.96% | Ratio [34]: 1 | Injected dose (Rattus norvegicus [35]): 1.48% | Injected dose (Rattus norvegicus [36]): 1.76% | Ratio [37]: 0.35 | Injected dose (Rattus norvegicus [38]): 0.49% | Injected dose (Rattus norvegicus [39]): 6.83% | Ratio [40]: 2.03
